Experimental findings from ChEMBL document CHEMBL1157203, “Synthesis and cytotoxic activity of gamma-aryl substituted alpha-alkylidene-gamma-lactones and alpha-alkylidene-gamma-lactams” (Bioorg Med Chem, 2008) are described below.

Holding throughout (type): functional, cell-based
The test system of assay [1] is NALM-6. Description: Cytotoxicity against human NALM6 cells after 48 hrs by MTT assay. Summed up: (§1)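 HL-60 (promyelocytic) and NALM-6 (lymphoblastic) cells grown in RPMI 1640 with 10% heat-inactivated FBS, streptomycin and penicillin, 37 °C, 5% CO2. Exponentially growing cells seeded at 8×10^3/well. Compounds prepared fresh from DMSO stocks and tested at 10^-7 to 10^-3 M for 46 h, then MTT 2 h. Formazan dissolved in 20% SDS/50% DMF pH 4.7, absorbance 562 and 630 nm. IC50 taken from concentration-response curves, means of at least 6 repeats ± SD.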
In general terms: Tetrazolium assays rely on reduction of a dye to a coloured formazan, in cell work by metabolically active cells.

The test system of assay [2] is HL-60. The experiment in a line: Cytotoxicity against human HL60 cells after 48 hrs by MTT assay. Summed up:
as §1

The subject of assay [3] is L1210. Description: Cytotoxicity against mouse L1210 cells after 48 hrs by tetrazolium dye method.

Structures are written as SMILES. “And” between values parts separate entries of the source, which are not always exact repeats. Equal values may be shown once. A value given as a limit tells only on which side of the number the result lay.

Usually IC50 stands for the midpoint of a concentration-inhibition curve. High values mean a need for much substance, low ones inhibition by little substance. Turning to `C=C1CC(c2ccccc2)N(C)C1=O` (configuration not stated), the IC50 was 553 µM in assay [1] (Homo sapiens, NALM-6, 48 h); 989 µM in assay [2] (Homo sapiens, HL-60, 48 h); over 50 µM in assay [3] (Mus musculus, L1210, 48 h).
Regarding `C=C1C(=O)OC(c2ccc(Br)cc2)C1C` (configuration not stated), the IC50 in assay [2] (hl-60) is 41.8 µM and 5.05 µM; in assay [3] (l1210) it was 7.5 µM and 1.55 µM.
In the case of `C=C1C(=O)OC(c2ccc(OC)cc2)C1C` (configuration not stated), the IC50 is 38.6 µM and 5.23 µM in assay [1] (nalm-6); 37.9 µM and 5.69 µM in assay [2] (hl-60); 14.2 µM and 3.65 µM in assay [3] (l1210).
For `C=C1CC(c2ccc(Br)cc2)N(C)C1=O` (configuration not stated), the half-inhibitory concentration (IC50) in assay [1] (Homo sapiens, NALM-6, 48 h) is 141 µM; in assay [2] (Homo sapiens, HL-60, 48 h), 220 µM; in assay [3] (Mus musculus, L1210, 48 h), over 50 µM.
In the same order, the values of `C=C1CC(c2ccc(Br)cc2)OC1=O` (configuration not stated) are 85.3 µM, 20.3 µM and 1.3 µM.
In the case of `CC(C)/C=C1\CC(c2ccccc2)N(C)C1=O` (configuration not stated), the IC50 in assay [1] (Homo sapiens, NALM-6, 48 h) was 351 µM; in assay [2] (Homo sapiens, HL-60, 48 h), 81.3 µM; in assay [3] (Mus musculus, L1210, 48 h) it was over 50 µM.
`C=C1CC(c2ccc(OC)cc2)N(C)C1=O` (configuration not stated): the half-maximal inhibitory concentration (IC50) is 523 µM in assay [1] (Homo sapiens, NALM-6, 48 h); 611 µM in assay [2] (Homo sapiens, HL-60, 48 h); over 50 µM in assay [3] (Mus musculus, L1210, 48 h).
As to `C=C1CC(c2cccc3ccccc23)OC1=O` (configuration not stated), the IC50 in assay [1] (Homo sapiens, NALM-6, 48 h) stood at 3.86 µM; in assay [2] (Homo sapiens, HL-60, 48 h) it was 4.42 µM; in assay [3] (Mus musculus, L1210, 48 h), 4.3 µM.
As to `CC(C)/C=C1/CC(c2ccccc2)OC1=O` (configuration not stated), the IC50 in assay [1] (Homo sapiens, NALM-6, 48 h) was 483 µM; in assay [2] (Homo sapiens, HL-60, 48 h) it was 159 µM; in assay [3] (Mus musculus, L1210, 48 h) it was over 50 µM.
With `C=C1C(=O)OC(c2ccccc2)C1C` (configuration not stated), the IC50 was 7.91 µM in assay [1] (Homo sapiens, NALM-6, 48 h); 7.91 µM in assay [1] (nalm-6); 8.97 µM in assay [2] (Homo sapiens, HL-60, 48 h); 8.97 µM in assay [2] (hl-60); 4 µM and 28 µM in assay [3] (l1210).
As for `O=C1OC(c2ccccc2)C/C1=C\c1ccccc1` (configuration not stated), the IC50 in assay [1] (Homo sapiens, NALM-6, 48 h) is 497 µM; in assay [2] (Homo sapiens, HL-60, 48 h) it was over 1000 µM; in assay [3] (Mus musculus, L1210, 48 h), over 50 µM.
`C=C1CC(c2ccccc2)OC1=O` (configuration not stated): the half-inhibitory concentration (IC50) in assay [1] (Homo sapiens, NALM-6, 48 h) is 9.13 µM; in assay [2] (Homo sapiens, HL-60, 48 h) it was 36.9 µM; in assay [3] (Mus musculus, L1210, 48 h) it was 1.4 µM.
